Screens as filed in PubChem BioAssay.
TRPC6 inh – mouse TRPC6 channel inhibitors, primary screen, cell-based, HEK293, membrane potential dye; AID 2553, 2010; 310,000 tested, 1.1% active; Short transient receptor potential channel 6 (Mus musculus), Q61143; B-score at 10 µM; ACh-evoked depolarization; hits give low values;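 active means B-score under library mean minus 3 SD, initial fluorescence not abnormally high, positive integrated signal ratio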;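 further: B-score derived from integrated fluorescence ratio over the kinetic read; more negative B-score means stronger inhibition of depolarization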
TRPC4 potent – positive allosteric modulators of TRPC4, primary screen, cell-based, mouse TRPC4beta, HEK293 mu-opioid, Fluo-4 calcium; Short transient receptor potential channel 4 (Mus musculus), Q9QUQ5; DAMGO EC20, Fluo-4 Ca2+ flux; hits give high values; B-score at 10 µM; 310,000 tested, 0.42% active;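 active means B-score of calcium response area above 5 SD of library B-scores, with initial fluorescence ratio within 5 SD of library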;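 further: B-score of integrated fluorescence ratio over time as area under calcium response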
TRPC4 block – inhibitors of mouse TRPC4 channel, primary screen, Fluo4 calcium, HEK293 TRPC4beta/mu-opioid cells; Short transient receptor potential channel 4 (Mus musculus), Q9QUQ5; DAMGO-evoked Fluo4 calcium flux; hits give low values; B-score at 10 µM; 300,000 tested, 0.39% active;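 active means B-score over 3 SD under the library average, no early fluorescence shift, positive overall ratio signal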
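Signal: kinetic Fluo4 fluorescence imaging of calcium influx. Material: stable TRPC4beta/mu-opioid receptor HEK293 cells. Probe or stimulus: DAMGO in two steps, submaximal then maximal.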
TRPC4 act – activators of mouse TRPC4 channel, primary screen, Fluo4 calcium, HEK293 TRPC4beta/mu-opioid cells | Short transient receptor potential channel 4 (Mus musculus), Q9QUQ5 | Fluo4 calcium fluorescence; hits give high values | B-score at 10 µM | 310,000 tested, 0.49% active | AID 2237, 2010;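 active means B-score above 5 SD of library B-scores, and initial fluorescence ratio not above library mean plus 5 SD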;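 further: positive B-score marks a calcium rise read as TRPC4 activation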
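System: HEK293 cells stably co-expressing mouse TRPC4beta and mu-opioid receptor; Schedule: Fluo4 dye loading 45 min at room temperature, 110 s recording; Detection: Fluo4 fluorescence, kinetic; Evaluation: B-scored integrated calcium fluorescence ratio; Controls: buffer (low) and maximal DAMGO (high).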
Kir21 inh – inhibitors of mouse Kir2.1 inward-rectifier potassium channel. Inward rectifier potassium channel 2 (Mus musculus), P35561. HEK293-Kir2.1, FluxOR thallium flux fluorescence; hits give low values. B-score at 10 µM. 310,000 tested, 0.85% active. AID 1672, 2009;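 active means fluorescence ratio B-score at or below minus 3 SD of library scores, with starting-brightness B-score within 2 SD, cut at about -4.2 in these data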;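 further: channel flux triggered by added potassium and thallium sulfate stimulus; B-score of peak minus minimum fluorescence over baseline after thallium stimulus; more negative B-score means stronger Kir2.1 block with less thallium influx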
Target sequence (P35561 whole entry, looked up): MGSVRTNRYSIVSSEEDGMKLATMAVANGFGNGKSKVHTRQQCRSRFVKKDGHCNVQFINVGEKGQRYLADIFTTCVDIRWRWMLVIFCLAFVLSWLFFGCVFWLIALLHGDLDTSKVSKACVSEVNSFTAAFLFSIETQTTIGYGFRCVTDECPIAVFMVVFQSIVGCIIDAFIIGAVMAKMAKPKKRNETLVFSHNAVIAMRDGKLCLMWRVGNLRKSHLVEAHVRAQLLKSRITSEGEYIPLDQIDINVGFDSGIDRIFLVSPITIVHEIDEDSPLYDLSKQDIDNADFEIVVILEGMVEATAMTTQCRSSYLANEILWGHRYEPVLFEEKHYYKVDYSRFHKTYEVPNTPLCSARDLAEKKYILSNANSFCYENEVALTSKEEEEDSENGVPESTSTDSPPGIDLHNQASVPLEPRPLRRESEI
TRPC6 act – mouse TRPC6 channel activators, primary screen, cell-based, HEK293, membrane potential dye; HEK293-TRPC6 membrane potential dye fluorescence; hits give high values; Short transient receptor potential channel 6 (Mus musculus), Q61143; 310,000 tested, 0.13% active; B-score at 10 µM;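 active means B-score of the integrated fluorescence ratio above library mean plus 3 SD, and starting fluorescence ratio within library mean plus 5 SD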;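 further: higher score means more depolarization so channel activation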
* = called active by the depositor; i = inactive; . = no result shown. Sampled rows, rich in hits. Any-hit rate of the full collection: about 2.9%.

SMILES	TRPC6 inh	TRPC4 potent	TRPC4 block	TRPC4 act	Kir21 inh	TRPC6 act
CCOC(=O)Cc1csc(SCc2nc3ccccc3c(=O)[nH]2)n1	i	i	i	i	-2.3	i
CCOC(=O)N1CCN(C(=S)Nc2ccc(C)cc2)CC1	i	i	i	i	-0.81	i
COc1ccccc1/C=C/C=N/N1CCN(Cc2ccccc2)CC1	i	i	i	i	0.87	i
Oc1cccc(/C=N/NC(=S)Nc2cccnc2)c1O	i	i	i	50*	0.16	i
CC(=O)Nc1ccc(N2CCOCC2)c(Cl)c1	i	i	i	i	1.5	i
Cc1ccc(NS(=O)(=O)c2ccc(N3CCN(c4ccc(O)cc4)CC3)c([N+](=O)[O-])c2)c(C)c1	i	26*	i	i	1.6	i
COc1cccc(CNC(=O)CCC2CCCN(c3cc(C)nc(N(C)C)n3)C2)c1 (stereo unspecified)	i	i	-6*	i	-0.51	i
N#Cc1nc(Cc2cccc3ccccc23)oc1NCCCN1CCOCC1	i	i	i	i	-6*	i
O=C(CNCc1ccccc1)Nc1ccc(Oc2ccccc2)cc1	i	i	i	i	-9.5*	i
COc1cc(C(=S)N2CCOCC2)ccc1OC(=O)c1ccccc1	i	i	i	i	-5.1*	i
COc1ccc(NC(=O)c2oc3ccccc3c2C)cn1	i	i	i	i	0.6	i
CCC(=O)NC(C)C(c1cccs1)N1CCN(c2ccccc2)CC1 (stereo unspecified)	i	i	i	119*	-0.84	i
COCCNCCCOc1ccc(Cl)cc1Br	i	i	i	i	-0.06	i
COc1ccc(C)cc1N(C(=O)c1snc(C(N)=O)c1N)C(C(=O)NC1CCCCC1)c1ccc(C)o1 (stereo unspecified)	i	i	-11*	i	-1.8	i
Cc1cc(C)n2nc(-c3ccco3)nc2n1	i	i	i	i	-1.4	i
Clc1cc(/C=N\NC2=NCCN2)cc(Cl)n1	i	18*	i	i	3.6	i
O=C(CC(Nc1ccccc1)c1ccc(F)cc1)c1ccccc1 (stereo unspecified)	i	i	i	i	-5.5*	i
CC(Sc1nnc(-c2ccc(Cl)cc2)n1N)C(=O)NCC1CCCO1 (stereo unspecified)	i	i	i	i	-0.9	i
CNCc1ccccc1Sc1ccc(O)c(O)c1	i	i	i	i	-6.5*	i
Cc1ccc(/C=C(\C#N)C(=O)NCC2CCCO2)o1 (stereo unspecified)	i	i	i	55*	-1.1	i
CC(=O)Nc1ccc(S(=O)(=O)NCC(=O)OCC(=O)NCc2ccco2)cc1	i	i	i	i	-1.1	i
CCCn1c(SCC(=O)c2cc(C)n(-c3ccc4c(c3)OCO4)c2C)n[nH]c1=O	i	i	i	i	-6.7*	i
CN(CCC(=O)Nc1ccc(Cl)cc1)Cc1ccccc1	i	i	i	126*	-1.7	i
OC(CNCCc1ccccc1)COc1ccc(OCC(O)CNCCc2ccccc2)cc1 (stereo unspecified)	i	22*	i	i	-11*	i
COc1ccc(/C=C2/SC(=S)N(CCCC(=O)Nc3ccccc3C(=O)O)C2=O)cc1	i	i	-6*	i	0.05	i
SMILES	TRPC6 inh	TRPC4 potent	TRPC4 block	TRPC4 act	Kir21 inh	TRPC6 act
Cc1[nH]c(C)c2c(=O)[nH]ncc12	i	i	i	i	1.5	i
CCCCN(CC)CCNC(=O)c1cc2c(C)nc3ccccc3c2o1	i	i	i	138*	0.7	i
Cc1cccc(NC(=O)CSc2nnc(-c3cc(C)n(-c4ccccc4)c3C)o2)c1C	i	i	-7*	i	-0.98	i
CC(=O)c1ccc(OCC(O)CN2CCN(S(=O)(=O)c3c(C)cc(C)cc3C)CC2)cc1 (stereo unspecified)	i	22*	i	i	0.64	i
CCOC(=O)COc1cc(-n2c(=S)[nH]c3ccccc3c2=O)c(Cl)cc1Cl	i	31*	i	i	-1	i
Cc1cc(NS(=O)(=O)c2ccc(NC(=O)COc3ccc(Cl)c(C)c3)cc2)no1	i	i	-6*	i	1.6	i
Oc1sc(C=Nc2ccc(F)cc2)c2ccccc12	i	i	i	i	0.03	i
Cc1ccc(C(=O)N2CCCC(C(=O)c3ccc(Cl)cc3C)C2)cn1 (stereo unspecified)	i	i	i	i	-2.2	i
NCCc1nc(-c2ccccc2)cs1	i	i	i	116*	0.77	i
CN(CCC#N)C(=O)CC1(Cc2ccccc2)CCOC(C)(C)C1 (stereo unspecified)	i	i	i	i	0.05	i
COc1ccccc1NC(=O)N(Cc1cccs1)Cc1cc2cc3c(cc2[nH]c1=O)OCO3	i	i	i	i	-0.4	i
Cc1cc(C)nc(N/N=C/c2sccc2C)n1	i	i	i	i	-0.98	i
Nc1nc2ccccc2nc1N1CCCC1	i	i	.	i	-1	i
CCOC(=O)C1CCCN(CCC(=O)Nc2cccc(C)c2)C1 (stereo unspecified)	i	i	i	54*	-1.9	i
CCOc1ccccc1NC(C)C(=O)Nc1cc(C(F)(F)F)ccc1N1CCOCC1 (stereo unspecified)	i	i	i	i	1.9	i
O=C(Nc1ccccc1N1CCN(C(=O)c2ccccc2)CC1)c1ccc(Br)o1	i	i	-7*	i	-0.84	i
O=C(CSc1nnnn1-c1cccc2c1CCCC2)N1CCCCC1	i	i	i	i	-4.3*	i
O=c1c2ccccc2nnn1Cc1ccc2ccccc2c1	i	i	i	i	0.88	i
C/C(N)=C(/C#N)C(=O)COC(=O)C1CCC(C(C)(C)C)CC1 (stereo unspecified)	i	i	i	i	-11*	i
Fc1cccc(Cc2noc(CN3CCSCC3)n2)c1	i	i	i	i	1.1	i
CCOC(=O)C1=C(C)N(C)C(=S)NC1c1ccc(Cl)cc1 (stereo unspecified)	i	i	-6*	i	-2.7	i
